iPSC survival up: enhancers of human iPSC single-cell survival | hiPSC single-cell survival, ATPlite luminescence; 100% = ROCK inhibitor wells, 0% = DMSO | survival enhancement, % at 20 µM | 360,000 tested, 0.044% active; in the data active = survival enhancement above about 18%;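 also: cells exposed to compounds for 16 hours before the ATP read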
SKN-1 block: blocks SKN-1 activity in C. elegans; 360,000 tested, 0.49% active; C. elegans VP596 Pgst-4::GFP/RFP ratio, acrylamide-induced, 24 h; inhibition, % at 21.8 µM;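 active = interference check ratio from 0.5 to 1.5 plus GFP to RFP signal ratio inhibition reaching or exceeding a fixed threshold, cut at about 30% in these data, passing the limit was not always enough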
MT1-MMP act inh: MT1-MMP (human) activation inhibition; AID 651647; GFP/RFP ratio change, % at 20 µM; 360,000 tested, 0.061% active; P50281; HT1080 RFP-PRO-GFP cells, GFP/RFP ratio fluorescence, overnight; percent of plate control window, DMSO zero;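 active = GFP/RFP ratio change of at least 30% with cell ATP level not reduced by more than half and red fluorescence within 50% of control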
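Assay system – RFP-PRO-GFP reporter HT1080 cells · Compound dosing – single dose of 20 µM compound, 1% DMSO final · Incubation – overnight compound exposure at 37 °C · Measure – GFP/RFP fluorescence ratio · Benchmarks – DMSO wells and RFP-L50D-GFP cells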
PREPL inh: inhibitors of human prolyl oligopeptidase-like enzyme PREPL. Q4J6C6. recombinant PREPL, fluorescence polarization activity-based probe. inhibition, % at 5.96 µM. 320,000 tested, 0.68% active. AID 2751
Target sequence (Q4J6C6 whole entry, looked up): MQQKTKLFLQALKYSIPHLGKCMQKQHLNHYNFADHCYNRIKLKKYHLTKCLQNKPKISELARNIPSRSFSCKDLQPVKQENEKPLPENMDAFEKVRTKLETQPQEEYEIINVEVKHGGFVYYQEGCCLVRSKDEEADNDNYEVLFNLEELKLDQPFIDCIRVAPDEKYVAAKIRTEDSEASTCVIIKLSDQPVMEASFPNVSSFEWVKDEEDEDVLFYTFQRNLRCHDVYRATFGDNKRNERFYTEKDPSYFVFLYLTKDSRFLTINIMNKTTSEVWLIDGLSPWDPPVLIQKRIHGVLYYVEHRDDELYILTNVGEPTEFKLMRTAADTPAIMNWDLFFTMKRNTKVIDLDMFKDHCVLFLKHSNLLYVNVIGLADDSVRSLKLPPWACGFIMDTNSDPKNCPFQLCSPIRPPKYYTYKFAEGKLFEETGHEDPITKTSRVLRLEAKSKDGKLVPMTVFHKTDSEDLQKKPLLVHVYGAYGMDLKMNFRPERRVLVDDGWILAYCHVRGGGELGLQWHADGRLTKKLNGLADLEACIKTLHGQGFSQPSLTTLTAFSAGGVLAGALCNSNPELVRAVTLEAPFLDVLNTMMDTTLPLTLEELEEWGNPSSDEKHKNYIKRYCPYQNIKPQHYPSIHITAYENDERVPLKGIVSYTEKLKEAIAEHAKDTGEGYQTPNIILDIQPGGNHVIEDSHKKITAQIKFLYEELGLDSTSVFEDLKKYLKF
eLon inh: E. coli protease La inhibition; P0A9M0; purified E. coli Lon protease, fluorescence polarization; inhibition, % at 7.94 µM; 360,000 tested, 0.42% active; AID 602123; in the data active = inhibition above about 13%, passing the limit was not always enough
TbMetRS inhib: Trypanosoma brucei MetRS inhibition | purified T. brucei MetRS, ATP depletion, Kinase-Glo luminescence | inhibition, % at 11.9 µM | 360,000 tested, 0.4% active;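 active = inhibition above a per-plate cutoff of the control wells' mean inhibition plus 3 SD, cut at about 5.5% in these data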
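Assay system: T. brucei methionyl-tRNA synthetase, purified | Medium: HEPES buffer with MgCl2, KCl, DTT, spermine, BSA, pyrophosphatase | Compound: 11.9 µM single point | Incubation: 15 min enzyme-compound preincubation, 2 h reaction, 10 min detection, 25 °C | Measured by: Kinase-Glo luciferase luminescence reporting remaining unconsumed ATP | Measure: % inhibition normalized to control-well medians | Replication: Singlicate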
PREPL inh cf: human PREPL inhibition, confirmation; shares compounds with PREPL inh; recombinant PREPL, fluorescence polarization activity probe; inhibition, % at 5.96 µM; 2,000 tested, 67% active
Hits are given with their value; . = inactive; / = not tested or not shown. Shown are actives, neighbours in structure and some others; about 1.8% of the full set was active somewhere. Rule as the data show it, unless noted: active = inhibition above about 43%; inactive = the rest.

SMILES	iPSC survival up	SKN-1 block	MT1-MMP act inh	PREPL inh	eLon inh	TbMetRS inhib	PREPL inh cf
OCCCn1c(-c2ccccc2)csc1=Nc1ccccc1	.	.	.	.	.	.	/
O=C(OCCOc1cccc(Cl)c1)c1cc(S(=O)(=O)N2CCOCC2)ccc1F	.	.	.	.	.	.	/
CS(=O)(=O)N1CCC(C(=O)N2CCN(c3ccccc3F)CC2)CC1	.	.	.	.	.	.	/
O=C(Cc1ccc(S(=O)(=O)N2CCOCC2)s1)N1CCN(c2cccc(C(F)(F)F)c2)CC1	.	.	.	.	.	.	/
Cn1c(SCc2ccc(Br)cc2)nc2c(c1=O)SCC2	.	.	.	47.4	.	.	.
Cc1ccc(SCC(=O)Nc2ccc(N3CCOCC3)cc2)cc1C	.	.	.	44.1	.	.	.
COc1cc(/C=C2/SC(=S)N(CC(=O)O)C2=O)ccc1OC(=O)c1cccs1	.	.	.	58.5	.	.	62.1
CNC(=S)N1N=C(c2ccc(Br)cc2)CC1c1ccc(N(C)C)cc1 (centres undefined)	.	.	.	47.5	.	.	49.6
CCCCCCCCCCCCCCCC[N+](C)(C)CCN(Cc1ccc(OC)cc1)c1ncccn1	.	58.6	.	60.1	.	.	63.3
CC(Oc1cccc(F)c1)C(=O)Nc1ccc(N2CCOCC2)cc1 (centres undefined)	.	.	.	.	.	.	/
CNc1oc(-c2ccccc2Cl)nc1P(=O)(c1ccccc1)c1ccccc1	.	.	.	43.9	.	.	55.3
CNC(=S)N1N=C(c2ccc(OC)cc2)CC1c1ccc(N(C)C)cc1 (centres undefined)	.	.	.	55.6	.	.	59.8
O=S(=O)(c1ccc(Cl)cc1)n1ccc(-c2cccc(OCc3c(F)cccc3Cl)c2)n1	.	.	.	.	.	.	/
Cc1ccc(CNc2ccc(N3CCOCC3)cc2)cc1	.	.	.	44	.	.	.
Cc1cccc(OC(C)C(=O)Nc2ccc(N3CCCCC3)cc2)c1 (centres undefined)	.	.	.	44.0	.	.	44.2
Cc1occc1-c1nnc(SCC(=O)Nc2ccccc2N2CCCCC2)n1C	.	.	.	.	.	.	/
CC(C)c1ccc(CNc2ccc(N3CCOCC3)cc2)cc1	.	.	.	52	.	.	55
CCOc1ccc(OCC)c(NC(=O)CN2CCN(c3cc(C)ccc3C)CC2)c1	.	.	.	50	.	.	.
COCCn1c(-c2ccc(Br)cc2)csc1=Nc1cccnc1	.	.	.	48	.	.	50
O=C1CN(C(=O)COC(=O)c2cccs2)c2ccccc2N1	.	.	.	.	.	.	/
Fc1ccc(Nc2nc(N3CCOCC3)c3ccccc3n2)cc1	.	.	.	.	.	.	/
CCOC(=O)C(=O)Nc1ccccc1C(=O)NC(C)C	.	.	.	.	.	.	/
Brc1ccc(CSc2ccc3nnc(-c4cccnc4)n3n2)cc1	.	.	.	.	.	.	/
CC(C)N1CCN(c2ccc(OC[C@H]3CO[C@](Cn4cncn4)(c4ccc(Cl)cc4Cl)O3)cc2)CC1	.	.	.	56.7	.	.	46.5
COc1ccc(CC(=O)N2CCN(S(=O)(=O)c3cc(Cl)ccc3Cl)CC2)cc1	.	.	.	79.5	.	.	.
SMILES	iPSC survival up	SKN-1 block	MT1-MMP act inh	PREPL inh	eLon inh	TbMetRS inhib	PREPL inh cf
Cc1ccc2nc(SCC(=O)NCc3ccc(S(N)(=O)=O)cc3)[nH]c2c1	.	.	.	.	.	.	/
CC(C)c1ccc2oc(=O)cc(CN3CCOCC3)c2c1	.	.	.	.	.	.	/
COc1ccc(NC(=O)c2ccco2)c2ccccc12	.	.	.	/	.	.	/
Cc1cc2c(cn1)C(CCC#N)(CCC#N)c1ccccc1-2	.	.	.	.	.	.	/
N#C/C(=C\c1ccccc1[N+](=O)[O-])C(=O)NCc1ccccc1	.	.	.	.	.	.	/
CCc1cc(=O)[nH]c(-n2[nH]c(-c3ccccc3)cc2=O)n1	.	.	.	56.9	.	.	.
CN(C)CCCNc1cc(C(C)(C)C)nc2c(-c3ccccc3)cnn12	.	.	.	67.3	.	.	60.8
N#C/C(=C(/O)c1ccc(Br)s1)c1nc2ccccc2[nH]1	.	.	.	.	.	.	/
CCn1c(C)c(P(c2ccccc2)c2ccccc2)[n+]2ccccc12	.	.	.	.	.	.	/
Cc1cccc(N2CCN(C(=O)CCCn3c(=O)[nH]c4ccsc4c3=O)CC2C)c1 (centres undefined)	.	.	.	.	.	.	/
CC(C)N1CCN(c2ccc(OCC3COC(Cn4cncn4)(c4ccc(Cl)cc4Cl)O3)cc2)CC1 (centres undefined)	.	.	.	/	.	.	/
O=C(CSc1ccccc1F)Nc1ccc(N2CCOCC2)cc1	.	.	.	54.7	.	.	51.9
CCOC(=O)C1CCCN(CCCc2ccccc2)C1 (centres undefined)	.	.	.	.	.	.	/
O=C(CSc1cccc(C(F)(F)F)c1)Nc1ccc(N2CCOCC2)cc1	.	.	.	46.9	.	.	55.2
O=C(CN1C(=O)C2CC=CCC2C1=O)N1CCN(c2ccc([N+](=O)[O-])cc2)CC1 (centres undefined)	.	.	.	48	.	.	.
O=S1(=O)N[C@@H](Cc2ccccc2)COc2cc(N3CCSCC3)ccc21	.	.	.	/	.	.	/
CCN1CCN(C(=O)c2ccccc2NS(=O)(=O)c2ccc(Cl)cc2)CC1	.	.	.	.	.	.	/
O=C(CN1CC[n+]2c(-c3cccs3)csc21)c1ccc(-c2ccccc2)cc1	.	.	.	46.0	.	.	.
COc1ccc(-n2ccn(CC(=O)Nc3ccc(OC)cc3OC)c(=O)c2=O)cc1	.	.	.	.	.	.	/
Cc1ccc(-c2noc(CNc3ccccc3)n2)cc1	.	.	.	.	.	.	/
CCn1c(SCC(=O)N2CCc3ccccc3C2)nc2sc(C)c(C)c2c1=O	.	.	.	44.4	.	.	.
Nc1ccn(CC(=O)NCc2ccc3[nH]ccc3c2)c(=O)n1	.	.	.	.	.	.	/
Cc1cccc(OCC(=O)Nc2ccc(N3CCN(C(=O)c4ccco4)CC3)cc2)c1	.	.	.	54.6	.	.	50.5
